# Active and inactive are the calls of the source. No cut-off for these calls is given here.
# Legend:
# [1] = biological target: T1, Protein cereblon/SWI/SNF-related matrix-associated actin-dependent regulator of chromatin subfamily A member 2 (Homo sapiens, UniProt P51531+Q96SW2); assay: PROTAC activity at CRBN/SMARCA2 in human NCI-H1792 cells harboring wild type SMARCA4 assessed as induction of SMARCA2 degradation incubated for 24 hrs by immunoblot analysis; type: cell-based
# In short: (§1)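 H1792 (SMARCA4-WT) cells in RPMI with 10% FBS were treated with 1 nM–10 μM for 24 or 48 h. Cells were lysed in RIPA and immunoblotted for SMARCA2, SMARCA4 and β-actin. Bands were quantified and normalised to β-actin, with DMSO set at 100%. DC50 and Dmax were derived by nonlinear regression. n = 3 biological replicates.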
# Target sequence in this assay (P51531 whole entry): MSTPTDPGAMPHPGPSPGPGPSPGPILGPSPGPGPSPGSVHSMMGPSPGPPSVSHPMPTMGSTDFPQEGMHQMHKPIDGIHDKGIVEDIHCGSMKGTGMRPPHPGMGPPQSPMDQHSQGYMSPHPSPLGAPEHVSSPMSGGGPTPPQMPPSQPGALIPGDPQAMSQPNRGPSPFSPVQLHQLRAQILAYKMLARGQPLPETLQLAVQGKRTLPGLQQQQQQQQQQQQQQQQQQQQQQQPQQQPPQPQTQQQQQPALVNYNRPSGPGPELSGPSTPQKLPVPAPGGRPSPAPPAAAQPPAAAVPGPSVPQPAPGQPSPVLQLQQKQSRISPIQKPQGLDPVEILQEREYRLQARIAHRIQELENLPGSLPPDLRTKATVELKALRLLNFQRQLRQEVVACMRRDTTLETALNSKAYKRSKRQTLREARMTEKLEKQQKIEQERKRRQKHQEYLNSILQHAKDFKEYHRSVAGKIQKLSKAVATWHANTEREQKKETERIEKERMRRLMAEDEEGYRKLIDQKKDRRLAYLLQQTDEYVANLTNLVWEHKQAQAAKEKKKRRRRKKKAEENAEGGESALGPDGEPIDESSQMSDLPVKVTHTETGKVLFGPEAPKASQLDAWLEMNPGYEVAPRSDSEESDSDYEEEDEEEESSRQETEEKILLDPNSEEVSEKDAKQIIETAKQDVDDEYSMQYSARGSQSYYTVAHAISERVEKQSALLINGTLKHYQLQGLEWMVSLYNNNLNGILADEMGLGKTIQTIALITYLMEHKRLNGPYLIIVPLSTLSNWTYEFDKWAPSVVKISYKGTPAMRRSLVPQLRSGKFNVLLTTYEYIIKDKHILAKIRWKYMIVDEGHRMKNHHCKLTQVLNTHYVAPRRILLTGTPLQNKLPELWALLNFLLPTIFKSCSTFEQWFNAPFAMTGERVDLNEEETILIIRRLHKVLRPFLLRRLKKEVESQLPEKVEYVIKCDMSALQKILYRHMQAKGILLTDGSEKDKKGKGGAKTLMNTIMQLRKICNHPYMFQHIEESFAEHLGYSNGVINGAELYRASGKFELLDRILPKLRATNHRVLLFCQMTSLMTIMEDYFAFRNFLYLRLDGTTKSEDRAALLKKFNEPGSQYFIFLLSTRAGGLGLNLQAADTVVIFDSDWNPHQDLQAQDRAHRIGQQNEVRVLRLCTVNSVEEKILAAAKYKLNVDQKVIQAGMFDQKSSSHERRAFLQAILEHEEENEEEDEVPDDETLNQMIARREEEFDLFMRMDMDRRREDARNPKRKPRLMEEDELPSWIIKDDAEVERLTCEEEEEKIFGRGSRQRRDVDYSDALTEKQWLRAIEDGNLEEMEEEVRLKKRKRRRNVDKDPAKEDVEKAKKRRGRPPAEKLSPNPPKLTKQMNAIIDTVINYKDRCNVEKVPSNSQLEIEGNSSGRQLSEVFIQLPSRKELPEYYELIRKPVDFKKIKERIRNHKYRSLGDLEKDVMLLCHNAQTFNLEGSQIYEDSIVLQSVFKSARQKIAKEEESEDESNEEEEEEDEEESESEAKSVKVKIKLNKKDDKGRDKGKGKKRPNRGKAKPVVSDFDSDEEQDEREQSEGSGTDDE
# Target sequence in this assay (Q96SW2 whole entry): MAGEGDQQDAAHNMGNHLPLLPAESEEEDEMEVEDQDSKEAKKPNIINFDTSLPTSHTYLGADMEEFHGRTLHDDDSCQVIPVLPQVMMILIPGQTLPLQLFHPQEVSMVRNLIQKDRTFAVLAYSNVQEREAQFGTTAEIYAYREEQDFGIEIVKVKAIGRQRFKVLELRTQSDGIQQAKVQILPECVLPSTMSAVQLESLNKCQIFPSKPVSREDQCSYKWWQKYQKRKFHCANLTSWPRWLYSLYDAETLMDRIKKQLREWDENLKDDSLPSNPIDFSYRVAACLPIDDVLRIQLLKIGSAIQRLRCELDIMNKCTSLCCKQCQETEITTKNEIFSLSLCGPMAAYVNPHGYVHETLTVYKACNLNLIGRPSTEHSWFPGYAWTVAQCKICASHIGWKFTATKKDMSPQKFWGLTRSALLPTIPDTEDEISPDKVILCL
# [2] = biological target: T1, Protein cereblon/SWI/SNF-related matrix-associated actin-dependent regulator of chromatin subfamily A member 2; assay: PROTAC activity at CRBN/SMARCA2 in human NCI-H1792 cells harboring wild type SMARCA4 assessed as induction of SMARCA2 degradation incubated for 48 hrs by immunoblot analysis; type: cell-based; in short: as §1
# Target sequence in this assay (P51531 whole entry): as the sequence (P51531 whole entry) above
# Target sequence in this assay (Q96SW2 whole entry): as the sequence (Q96SW2 whole entry) above
# [3] = biological target: T2, Protein cereblon/SWI/SNF-related matrix-associated actin-dependent regulator of chromatin subfamily A member 4 (Homo sapiens, UniProt P51532+Q96SW2); assay: PROTAC activity at CRBN/SMARCA4 in human NCI-H1792 cells harboring wild type SMARCA4 assessed as induction of SMARCA4 degradation incubated for 24 hrs by immunoblot analysis; type: cell-based; in short: as §1
# T2 sequence (P51532 whole entry): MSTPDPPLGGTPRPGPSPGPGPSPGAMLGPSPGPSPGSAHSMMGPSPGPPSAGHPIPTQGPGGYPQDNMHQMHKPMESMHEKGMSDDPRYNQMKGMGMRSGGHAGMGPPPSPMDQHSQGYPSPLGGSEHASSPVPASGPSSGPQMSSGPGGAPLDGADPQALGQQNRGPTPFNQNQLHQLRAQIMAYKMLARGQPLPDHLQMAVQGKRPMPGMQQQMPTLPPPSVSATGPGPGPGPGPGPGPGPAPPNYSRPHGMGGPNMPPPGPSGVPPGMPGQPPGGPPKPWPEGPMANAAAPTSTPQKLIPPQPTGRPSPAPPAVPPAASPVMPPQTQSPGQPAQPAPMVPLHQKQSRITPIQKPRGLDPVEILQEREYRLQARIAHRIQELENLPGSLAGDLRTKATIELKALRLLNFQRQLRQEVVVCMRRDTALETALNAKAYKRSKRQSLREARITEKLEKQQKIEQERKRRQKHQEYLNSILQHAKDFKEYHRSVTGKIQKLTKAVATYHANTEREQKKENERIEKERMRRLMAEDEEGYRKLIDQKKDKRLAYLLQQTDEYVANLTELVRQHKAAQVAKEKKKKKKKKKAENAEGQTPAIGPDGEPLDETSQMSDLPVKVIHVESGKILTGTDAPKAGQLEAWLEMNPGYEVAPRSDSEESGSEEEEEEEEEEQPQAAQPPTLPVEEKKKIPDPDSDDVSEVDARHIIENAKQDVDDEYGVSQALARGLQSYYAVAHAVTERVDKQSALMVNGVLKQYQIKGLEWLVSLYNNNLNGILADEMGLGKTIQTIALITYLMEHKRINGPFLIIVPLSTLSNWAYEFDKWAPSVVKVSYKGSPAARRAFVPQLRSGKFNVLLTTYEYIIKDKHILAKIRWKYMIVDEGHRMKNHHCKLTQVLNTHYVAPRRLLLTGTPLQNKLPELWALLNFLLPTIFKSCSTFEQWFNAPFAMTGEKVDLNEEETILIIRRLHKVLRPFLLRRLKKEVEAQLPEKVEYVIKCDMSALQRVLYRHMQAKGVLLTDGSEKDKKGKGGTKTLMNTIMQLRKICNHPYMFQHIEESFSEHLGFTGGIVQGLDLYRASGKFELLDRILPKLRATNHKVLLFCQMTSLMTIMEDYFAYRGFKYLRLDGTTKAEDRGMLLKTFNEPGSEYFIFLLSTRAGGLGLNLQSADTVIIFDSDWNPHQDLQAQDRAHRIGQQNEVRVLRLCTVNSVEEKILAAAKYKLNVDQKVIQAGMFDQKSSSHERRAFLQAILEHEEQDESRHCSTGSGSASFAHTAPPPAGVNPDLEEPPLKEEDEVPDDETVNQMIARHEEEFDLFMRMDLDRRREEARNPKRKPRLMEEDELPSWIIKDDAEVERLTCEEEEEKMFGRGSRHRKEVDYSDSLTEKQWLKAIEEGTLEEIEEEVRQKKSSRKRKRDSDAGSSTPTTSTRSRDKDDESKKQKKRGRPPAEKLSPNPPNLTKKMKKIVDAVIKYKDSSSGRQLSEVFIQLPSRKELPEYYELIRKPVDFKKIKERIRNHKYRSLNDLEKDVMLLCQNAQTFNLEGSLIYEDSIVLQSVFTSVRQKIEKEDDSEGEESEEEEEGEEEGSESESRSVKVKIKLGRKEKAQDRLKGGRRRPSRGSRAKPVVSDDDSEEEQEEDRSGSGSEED
# T2 sequence (Q96SW2 whole entry): as the sequence (Q96SW2 whole entry) above
# [4] = biological target: T2, Protein cereblon/SWI/SNF-related matrix-associated actin-dependent regulator of chromatin subfamily A member 4; assay: PROTAC activity at CRBN/SMARCA4 in human NCI-H1792 cells harboring wild type SMARCA4 assessed as induction of SMARCA4 degradation incubated for 48 hrs by immunoblot analysis; type: cell-based; in short: as §1
# [5] = biological target: T1, Protein cereblon/SWI/SNF-related matrix-associated actin-dependent regulator of chromatin subfamily A member 2; assay: PROTAC activity at CRBN/SMARCA2 in human NCI-H1792 cells harboring wild type SMARCA4 assessed as induction of SMARCA2 degradation incubated up to 96 hrs by immunoblot analysis; type: cell-based
# [6] = biological target: T1, Protein cereblon/SWI/SNF-related matrix-associated actin-dependent regulator of chromatin subfamily A member 2; assay: PROTAC activity at CRBN/SMARCA2 in human H322 cells harboring mutated SMARCA4 assessed as induction of SMARCA2 degradation incubated for 48 hrs by immunoblot analysis; type: cell-based
# In short: (§2)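 SMARCA4-mutant H322, HCC515, H2030 and H2126 cells were treated as indicated. SMARCA2 was immunoblotted in RIPA lysates and quantified after normalisation to β-actin. Expression is given relative to DMSO-treated cells, and Dmax was derived by nonlinear regression.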
# Target sequence in this assay (P51531 whole entry, looked up, change not shown): as the sequence (P51531 whole entry) above
# Target sequence in this assay (Q96SW2 whole entry, looked up, change not shown): as the sequence (Q96SW2 whole entry) above
# [7] = biological target: T1, Protein cereblon/SWI/SNF-related matrix-associated actin-dependent regulator of chromatin subfamily A member 2; assay: PROTAC activity at CRBN/SMARCA2 in human HCC515 cells harboring mutated SMARCA4 assessed as induction of SMARCA2 degradation incubated for 48 hrs by immunoblot analysis; type: cell-based; in short: as §2
# Target sequence in this assay (P51531 whole entry, looked up, change not shown): as the sequence (P51531 whole entry) above
# Target sequence in this assay (Q96SW2 whole entry, looked up, change not shown): as the sequence (Q96SW2 whole entry) above
# [8] = biological target: T1, Protein cereblon/SWI/SNF-related matrix-associated actin-dependent regulator of chromatin subfamily A member 2; assay: PROTAC activity at CRBN/SMARCA2 in human NCI-H2030 cells harboring mutated SMARCA4 assessed as induction of SMARCA2 degradation incubated for 48 hrs by immunoblot analysis; type: cell-based; in short: as §2
# Target sequence in this assay (P51531 whole entry, looked up, change not shown): as the sequence (P51531 whole entry) above
# Target sequence in this assay (Q96SW2 whole entry, looked up, change not shown): as the sequence (Q96SW2 whole entry) above
# [9] = biological target: T1, Protein cereblon/SWI/SNF-related matrix-associated actin-dependent regulator of chromatin subfamily A member 2; assay: PROTAC activity at CRBN/SMARCA2 in human NCI-H2126 cells harboring mutated SMARCA4 assessed as induction of SMARCA2 degradation incubated for 48 hrs by immunoblot analysis; type: cell-based; in short: as §2
# Target sequence in this assay (P51531 whole entry, looked up, change not shown): as the sequence (P51531 whole entry) above
# Target sequence in this assay (Q96SW2 whole entry, looked up, change not shown): as the sequence (Q96SW2 whole entry) above
# [10] = (§3) Inhibition of colony formation in human NCI-H2122 cells harboring wild type SMARCA4 incubated for 9 to 14 days by crystal violet staining based assay; type: functional, cell-based
# In short: (§4)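 Single cells, 0.5–2 × 10^3 per well in 6-well plates, in RPMI with 10% FBS. Grown 9–14 days in drug-containing medium, refreshed every fifth day. Fixed in 10% formalin, stained with 0.01% crystal violet. Total colony area quantified and expressed relative to DMSO. n = 3 biological replicates. IC50 ratio is wild-type over mutant.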
# NCI-H2122 = assay: as §3; type: functional, cell-based; conditions: dose 0.001-10 µM, time 9-14 day; in short: as §4
# [11] = (§5) Inhibition of colony formation in human HCC44 cells harboring wild type SMARCA4 incubated for 9 to 14 days by crystal violet staining based assay; type: functional, cell-based; in short: as §4
# HCC44 = assay: as §5; type: functional, cell-based; conditions: dose 0.001-10 µM, time 9-14 day; in short: as §4
# [12] = biological target: T1, Protein cereblon/SWI/SNF-related matrix-associated actin-dependent regulator of chromatin subfamily A member 2; assay: PROTAC activity at CRBN/SMARCA2 in CRBN knockout human H322 cells harboring SMARCA4 mutant assessed as induction of SMARCA2 degradation at 0.1 uM by immunoblot analysis; type: cell-based
# [13] = biological target: T1, Protein cereblon/SWI/SNF-related matrix-associated actin-dependent regulator of chromatin subfamily A member 2; assay: PROTAC activity at CRBN/SMARCA2 in human NCI-H1792 cells harboring wild type SMARCA4 assessed as reduction in SMARCA2 protein level at 20 nM incubated for 24 hrs by TMT mass spectrometric analysis; type: cell-based
# [14] = (§6) Inhibition of colony formation in human NCI-H1568 cells harboring SMARCA4 mutant incubated for 9 to 14 days by crystal violet staining based assay; type: functional, cell-based; in short: as §4
# NCI-H1568 = assay: as §6; type: functional, cell-based; conditions: dose 0.001-10 µM, time 9-14 day; in short: as §4
# NCI-H1693 = assay: Inhibition of colony formation in human NCI-H1693 cells harboring SMARCA4 mutant incubated for 9 to 14 days by crystal violet staining based assay; type: functional, cell-based; conditions: for inhibition: dose 0.001-10 µM, time 9-14 day; in short: as §4
# [15] = Metabolic stability in mouse liver microsomes assessed as compound remaining by measuring fold change in absence of NADPH measured after 60 mins by LC-MS/MS analysis; type: ADME, Microsome; conditions: 1 h
# In short: (§7)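 Microsomes at 0.5 mg protein/mL preincubated with compound for 10 min at 37 °C. The NCF60 control received 100 mM potassium phosphate buffer in place of the NADPH regenerating system and was incubated 1 h at 37 °C. Quenched with cold acetonitrile containing tolbutamide and labetalol internal standards, centrifuged, supernatant analyzed by LC-MS/MS. Fraction remaining reported.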
# [16] = Metabolic stability in human liver microsomes assessed as compound remaining by measuring fold change in absence of NADPH measured after 60 mins by LC-MS/MS analysis; type: ADME, Microsome; conditions: 1 h; in short: as §7
# [17] = AUC (0 to last) in male CD-1 (ICR) mouse at 25 mg/kg, ip measured up to 24 hrs by LC-MS/MS analysis; type: ADME, organism-based; conditions: in vivo
# In short: (§8)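 Single 25 mg/kg dose. IP vehicle was 5% DMSO/5% solutol/90% water at 1.25 mg/mL, final pH 4.39, clear solution. Oral vehicle was 0.5% methylcellulose/0.2% Tween 80 in water, opaque suspension. Plasma sampled at 0.25, 0.5, 1, 2, 4, 8 and 24 h. Plasma protein-precipitated with internal standard in acetonitrile, then LC-MS/MS. n = 3 mice per time point, mean.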
# [18] = Cmax in male CD-1 (ICR) mouse at 25 mg/kg, po measured up to 24 hrs by LC-MS/MS analysis; type: ADME, organism-based; conditions: in vivo; in short: as §8
# [19] = Cmax in male CD-1 (ICR) mouse at 25 mg/kg, ip measured up to 24 hrs by LC-MS/MS analysis; type: ADME, organism-based; conditions: in vivo; in short: as §8
# [20] = Half life in male CD-1 (ICR) mouse at 25 mg/kg, ip measured up to 24 hrs by LC-MS/MS analysis; type: ADME, organism-based; conditions: in vivo; in short: as §8
# [21] = AUC (0 to last) in male CD-1 (ICR) mouse at 25 mg/kg, po measured up to 24 hrs by LC-MS/MS analysis; type: ADME, organism-based; conditions: in vivo; in short: as §8
# [22] = AUC (0 to infinity) in male CD-1 (ICR) mouse at 25 mg/kg, ip measured up to 24 hrs by LC-MS/MS analysis; type: ADME, organism-based; conditions: in vivo; in short: as §8
SMILES,DC50 [1],DC50 [2],DC50 [3],DC50 [4],Activity [5],DC50 [6],DC50 [7],DC50 [8],DC50 [9],inhibition (NCI-H2122),IC50 [11],inhibition (HCC44),IC50 [14],inhibition (NCI-H1568),IC50 (NCI-H1693),inhibition (NCI-H1693),fold change (FC) [15],fold change (FC) [16],AUClast [17],Cmax [18],also measured
Nc1nnc(-c2ccccc2O)cc1N1CCN(Cc2ccc(N3CCN(CCOc4cccc5c4C(=O)N(C4CCC(=O)NC4=O)C5=O)CC3)c(F)c2)CC1 (configuration not stated),0.0081 µM,0.016 µM,0.019 µM,0.149 µM,Active; More Potent And Fastest Degradation Observed,0.001 µM,0.0012 µM,0.0103 µM,0.0016 µM,Dose-dependent-effect,9.1 µM,Dose-dependent-effect,0.011 µM,Dose-dependent-effect,0.011 µM,Dose-dependent-effect,0.368,0.501,19.3653 µg·h/mL,0.587 µg/mL,"IC50 ([10]; Homo sapiens, NCI-H2122, read-out: IC50): 9.1 µM; Activity [12]: inactive; Activity [13]: Active; Cmax [19]: 2.0397 µg/mL; t1/2 [20]: 13 h; AUClast [21]: 4.743 µg·h/mL; AUC [22]: 27.1083 µg·h/mL"
Nc1nnc(-c2ccccc2O)cc1N1CCN(Cc2ccc(N3CCC(CN4CCN(c5ccc6c(c5)C(=O)N(C5CCC(=O)NC5=O)C6=O)CC4)CC3)c(F)c2)CC1 (configuration not stated),0.069 µM,0.06 µM,0.135 µM,0.381 µM,Active,0.0064 µM,0.0106 µM,0.0127 µM,0.0012 µM,Dose-dependent-effect,10 µM,Dose-dependent-effect,0.078 µM,Dose-dependent-effect,0.078 µM,Dose-dependent-effect,0.935,0.33,23.2137 µg·h/mL,0.6493 µg/mL,"IC50 ([10]; dose 0.001-10 µM, time 9-14 day): 10 µM; Cmax [19]: 1.7563 µg/mL; t1/2 [20]: 44.8 h; AUClast [21]: 12.0793 µg·h/mL; AUC [22]: 68.813 µg·h/mL"

# — ChEMBL document CHEMBL6134900 (J Med Chem, 2025)
